These results are taken from ChEMBL document CHEMBL1152431, “p-Guanidinoethyl calixarene and parent phenol derivatives exhibiting antibacterial activities. Synthesis and biological evaluation” (Bioorg Med Chem, 2009).

The source made the active and inactive calls.

A word on the IC50: it is the concentration at which inhibition is half-maximal. A lower IC50 goes with greater potency. What is called MIC is the smallest concentration in the dilution series that meets the test's criterion for growth inhibition.

Assay [1] in a line: Selectivity index, ratio of IC50 for human MRC5 cells after 24 hrs to MIC for Escherichia coli ATCC 25922. In kind it is functional. In a few lines: (§1)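 SI computed as the MRC-5 IC50 after 24 h of drug exposure divided by the broth microdilution MIC for the named reference strain.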
Assay [2] deals with MRC5. In words: Cytotoxicity against human MRC5 cells after 48 hrs. In kind it is cell-based. The settings on record: MRC5, 48 h. A digest of the protocol:
(§2)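 MRC-5 human embryonic lung fibroblasts were grown in MEM with 10% heat-inactivated FBS and no antibiotics at 37 °C, 5% CO2, and seeded at 10^4 cells/well. After 48 h, drugs were applied at 256 to 1 µg/mL for 24, 48 or 168 h. Viability was read by MTT, or by LDH release for some compounds, as percent of untreated control. IC50 was given as a range; 8 wells per dose, 3 independent experiments.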

The nature of assay [3]: Selectivity index, ratio of IC50 for human MRC5 cells after 24 hrs to MIC for Enterococcus faecalis ATCC 29212. The format is functional. In a few lines:
as §1

Assay [4] deals with Enterococcus faecalis. In words: Antibacterial activity against Enterococcus faecalis ATCC 29212 after 18 to 24 hrs by broth microdilution method. The format is functional. In a few lines:
(§3)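 CLSI broth microdilution in Mueller-Hinton broth, with a final inoculum of 1 × 10^5 CFU/mL in U-bottom microplates. Isolate purity was checked at each test by colony morphology and Gram stain. Drug dilutions were added and plates incubated 18–24 h at 35 °C. Growth was read as absorbance at 540 nm to give the MIC.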
On the technique in general: In broth dilution the organism is exposed to a series of concentrations in liquid medium.

Assay [5] deals with MRC5. The assay can be described thus: Cytotoxicity against human MRC5 cells after 168 hrs. In kind it is cell-based. The settings on record: MRC5, 168 h. A digest of the protocol: as §2
Assay [6] is described as follows: Selectivity index, ratio of IC50 for human MRC5 cells after 24 hrs to MIC for Pseudomonas aeruginosa ATCC 27853. The format is functional. In a few lines:
as §1

In assay [7] the test system is Staphylococcus aureus. The assay can be described thus: Antibacterial activity against Staphylococcus aureus ATCC 29213 after 18 to 24 hrs by broth microdilution method. The format is functional. In a few lines:
as §3

In assay [8] the test system is Escherichia coli. The assay can be described thus: Antibacterial activity against Escherichia coli ATCC 25922 after 18 to 24 hrs by broth microdilution method. The format is functional. In a few lines: as §3
The test system of assay [9] is Pseudomonas aeruginosa. In words: Antibacterial activity against Pseudomonas aeruginosa ATCC 27853 after 18 to 24 hrs by broth microdilution method. The format is functional. In a few lines:
as §3

A short description of assay [10]: Selectivity index, ratio of IC50 for human MRC5 cells after 24 hrs to MIC for Staphylococcus aureus ATCC 25923. The format is functional. In a few lines: as §1
The test system of assay [11] is MRC5. The assay can be described thus: Cytotoxicity against human MRC5 cells after 24 hrs. The settings on record: MRC5, 24 h. The format is cell-based. A digest of the protocol:
as §2

A short description of assay [12]: Selectivity index, ratio of IC50 for human MRC5 cells after 24 hrs to MIC for Staphylococcus aureus ATCC 29213. In kind it is functional. A digest of the protocol: as §1
For assay [13], the system named is Staphylococcus aureus. The assay can be described thus: Antibacterial activity against Staphylococcus aureus ATCC 25923 after 18 to 24 hrs by broth microdilution method. The format is functional. In a few lines: as §3
The test system of assay [14] is Escherichia coli. The assay can be described thus: Antibacterial activity against Escherichia coli ATCC 25922 upto 256 ug/mL after 18 to 24 hrs by broth microdilution method. The format is functional, organism-based. A digest of the protocol: as §3
In assay [15] the test system is Staphylococcus aureus. The assay can be described thus: Antibacterial activity against Staphylococcus aureus ATCC 29213 upto 256 ug/mL after 18 to 24 hrs by broth microdilution method. In kind it is functional, organism-based. In a few lines: as §3
For assay [16], the system named is Staphylococcus aureus. In words: Antibacterial activity against Staphylococcus aureus ATCC 25923 upto 256 ug/mL after 18 to 24 hrs by broth microdilution method. In kind it is functional, organism-based. A digest of the protocol: as §3
For assay [17], the system named is Pseudomonas aeruginosa. In words: Antibacterial activity against Pseudomonas aeruginosa ATCC 27853 upto 256 ug/mL after 18 to 24 hrs by broth microdilution method. The format is functional, organism-based. A digest of the protocol:
as §3

Assay [18] has as its system Enterococcus faecalis. In words: Antibacterial activity against Enterococcus faecalis ATCC 29212 upto 256 ug/mL after 18 to 24 hrs by broth microdilution method. In kind it is functional, organism-based. In a few lines:
as §3

Take `Cc1csc(-c2nc(COc3ccc(CCNC(=N)N)cc3)cs2)n1.O=C(O)C(F)(F)F`: the “Selectivity Index” value in [1] is recorded as 1; in assay [3] it was 1; in assay [6], 0.5; in assay [10] it was 4; in assay [12], 8. In addition, the IC50 in assay [2] came out at 32 µg/mL; in assay [5], 8 µg/mL; in assay [11], 64 µg/mL. In addition, the minimum inhibitory concentration (MIC) is 64 µg/mL in assay [4]; 8 µg/mL in assay [7]; 64 µg/mL in assay [8]; 128 µg/mL in [9]; 16 µg/mL in assay [13].

In the case of `N=C(N)NCCc1cc2c(O)c(c1)Cc1cc(CCNC(=N)N)cc(c1O)Cc1cc(CCNC(=N)N)cc(c1O)Cc1cc(CCNC(=N)N)cc(c1O)C2.O=C(O)C(F)(F)F`, the “Selectivity Index” value is on record as more than 64 in assay [1]; more than 8 in assay [3]; more than 8 in assay [6]; more than 32 in assay [10]; more than 32 in assay [12]. Moreover, the values for the IC50 in assay [2], in assay [5] and in assay [11] were more than 256 µg/mL, 128 µg/mL and more than 256 µg/mL, respectively. The minimal inhibitory concentration (MIC) in assay [4] amounted to 32 µg/mL; in [7], 8 µg/mL; in [8] it was 4 µg/mL; in [9], 32 µg/mL; in [13] it was 8 µg/mL.

Take `N=C(N)NCCCCCCCCCCNC(=N)N.O=C(O)C(F)(F)F` [SYNTHALIN A]: the “Selectivity Index” value in [1] is on record as 2; in assay [3], 0.5; in assay [6] it was 1; in assay [10], 2; in [12] it was 8. In addition, the IC50 in assay [2] was 8 µg/mL; in assay [5] it was less than 1 µg/mL; in assay [11] it was 128 µg/mL. In addition, the minimum inhibitory concentration (MIC) was determined as 256 µg/mL in [4]; 16 µg/mL in assay [7]; 64 µg/mL in [8]; 128 µg/mL in assay [9]; 64 µg/mL in [13].

On to `Cc1ccc(-c2ccc(COc3ccc(CCNC(=N)N)cc3)cn2)nc1.O=C(O)C(F)(F)F`, for which the “Selectivity Index” value was more than 16 in assay [1]; more than 2 in assay [3]; more than 1 in assay [6]; more than 16 in [10]; more than 32 in [12]. Also, the concentration for half-maximal inhibition (IC50) in [2] and in assay [11] was more than 128 µg/mL throughout. In addition, the minimal inhibitory concentration (MIC) stood at 64 µg/mL in assay [4]; 4 µg/mL in assay [7]; 8 µg/mL in assay [8]; 128 µg/mL in assay [9]; 8 µg/mL in [13].

On to `Cc1cccc(-c2cccc(COc3ccc(CCNC(=N)N)cc3)n2)n1.O=C(O)C(F)(F)F`, for which the “Selectivity Index” value stood at 0.25 in [1]; 0.5 in assay [3]; 0.25 in assay [6]; 2 in [10]; 4 in assay [12]. In addition, the concentration for half-maximal inhibition (IC50) in [2] was 16 µg/mL; in [5], 2 µg/mL; in assay [11] it was 32 µg/mL. For the same compound, the MIC in assay [4] turned out to be 64 µg/mL; in assay [7], 8 µg/mL; in assay [8] it was 128 µg/mL; in assay [9], 128 µg/mL; in [13], 16 µg/mL.

In the case of `O=C([O-])C(F)(F)F.[Na+]`, the outcome in assay [14], in assay [15], in [16], in assay [17] and in assay [18] was inactive.

`N=C(N)NCCc1ccc(O)cc1.O=C(O)C(F)(F)F`: the “Selectivity Index” value in assay [1], in [10] and in assay [12] was more than 0.5 each time. Further, the IC50 was more than 256 µg/mL in assay [2], 32 µg/mL in assay [5] and more than 256 µg/mL in [11]. Besides, the MIC in assay [4] is more than 512 µg/mL; in [7], 512 µg/mL; in assay [8], 512 µg/mL; in assay [9], more than 512 µg/mL; in assay [13], 512 µg/mL.

In the case of `N=C(N)c1ccc(OCCCCCCOc2ccc(C(=N)N)cc2)cc1.O=C(O)C(F)(F)F`, the “Selectivity Index” value in [1] is 4; in assay [3], 16; in [6], 1; in [10] it was 8; in assay [12] it was 32. The 50% inhibitory concentration (IC50) in assay [2] was determined as 16 µg/mL; in assay [5], 4 µg/mL; in [11] it was 32 µg/mL. For the same compound, the MIC is 2 µg/mL in assay [4]; less than 1 µg/mL in assay [7]; 8 µg/mL in [8]; 32 µg/mL in assay [9]; 4 µg/mL in assay [13].

As for `Cc1cccc(-c2cccc(COc3c4cc(CCNC(=N)N)cc3Cc3cc(CCNC(=N)N)cc(c3O)Cc3cc(CCNC(=N)N)cc(c3OCc3cccc(-c5cccc(C)n5)n3)Cc3cc(CCNC(=N)N)cc(c3O)C4)n2)n1.O=C(O)C(F)(F)F`, the “Selectivity Index” value in assay [1], in [3], in assay [6], in [10] and in [12] was 1 throughout. Besides, the 50% inhibitory concentration (IC50) in [2], in [5] and in assay [11] was 16 µg/mL each time. Further, the MIC in [4], in assay [7], in [8], in assay [9] and in assay [13] was 16 µg/mL each time.

`Cc1csc(-c2nc(COc3c4cc(CCNC(=N)N)cc3Cc3cc(CCNC(=N)N)cc(c3O)Cc3cc(CCNC(=N)N)cc(c3OCc3csc(-c5nc(C)cs5)n3)Cc3cc(CCNC(=N)N)cc(c3O)C4)cs2)n1.O=C(O)C(F)(F)F`: the “Selectivity Index” value in [1] is 1; in [3] it was 2; in [6], 1; in [10], 2; in assay [12] it was 1. Moreover, the IC50 in assay [2], in assay [5] and in assay [11] was 16 µg/mL throughout. In addition, the MIC in [4] came to 8 µg/mL; in assay [7], 16 µg/mL; in [8] it was 16 µg/mL; in assay [9], 16 µg/mL; in assay [13], 8 µg/mL.

Consider `Cc1ccc(-c2ccc(COc3c4cc(CCNC(=N)N)cc3Cc3cc(CCNC(=N)N)cc(c3O)Cc3cc(CCNC(=N)N)cc(c3OCc3ccc(-c5ccc(C)cn5)nc3)Cc3cc(CCNC(=N)N)cc(c3O)C4)cn2)nc1.O=C(O)C(F)(F)F`, for which the “Selectivity Index” value is recorded as more than 4 in assay [1]; more than 16 in assay [3]; more than 4 in assay [6]; more than 16 in assay [10]; more than 16 in [12]. The concentration for half-maximal inhibition (IC50) in assay [2] and in assay [11] was more than 128 µg/mL throughout. The MIC is 8 µg/mL in [4]; 8 µg/mL in [7]; 32 µg/mL in assay [8]; 32 µg/mL in assay [9]; 8 µg/mL in [13].
